Bioassay records: PubChem BioAssay, several laboratories
In the library only some 12% were active in any assay of this set; here they are far more common.
RAM inhibit = inhibitors of the yeast RAM network, primary screen, dse1pr::URA3 reporter, 5-FOA selection. S. cerevisiae dse1pr::URA3 reporter, 5-FOA growth OD615, 2 d; analog-sensitive cbk1-as2 kinase mutant strain. inhibition, % at 50 µM. 1.8% of 190,000 active. AID 868, 2007;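 active means inhibition above a set limit, 3 SD over mean compound inhibition, cut at about 8.4% in these data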;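 further: 0% = DMSO-only wells with no growth and 100% = 10 µM 1-NA-PP1 full growth; inhibition rescues growth on 5-FOA so higher OD means more RAM inhibition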
L major viab = Leishmania major promastigote growth inhibition, primary screen; Leishmania major promastigotes, resazurin fluorescence viability; inhibition, % at 10 µM; 9% of 200,000 active; AID 1063, 2008; in the data active means inhibition above about 50%;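 further: promastigotes grown with compound for 44 hours at 28 °C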
ABCB1 inh = ABCB1 efflux pump inhibitors, primary screen, cell-based, multiplex, flow cytometry, ABCG2 counter-screen | ATP-dependent translocase ABCB1 (Homo sapiens), P08183 | CCRF-Adr cells, JC-1 efflux | inhibition, % at 6.6 µM | 0.067% of 190,000 active | AID 1326, 2008; in the data active means inhibition above about 40%;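 further: 0% = vehicle and 100% = reference inhibitor; higher value means more JC-1 retained so stronger ABCB1 efflux block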
ABCG2 block = ABCG2 efflux pump inhibitors, primary screen, multiplex with ABCB1, IgMXP3 cells, flow cytometry | 0.1% of 190,000 active | Broad substrate specificity ATP-binding cassette transporter ABCG2 (Homo sapiens), Q9UNQ0 | JC-1 efflux | AID 1325, 2008 | inhibition, % at 6.6 µM;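 active means inhibition above 80%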;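 further: 0% = DMSO and 100% = nicardipine control wells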
Target sequence (Q9UNQ0 whole entry, looked up): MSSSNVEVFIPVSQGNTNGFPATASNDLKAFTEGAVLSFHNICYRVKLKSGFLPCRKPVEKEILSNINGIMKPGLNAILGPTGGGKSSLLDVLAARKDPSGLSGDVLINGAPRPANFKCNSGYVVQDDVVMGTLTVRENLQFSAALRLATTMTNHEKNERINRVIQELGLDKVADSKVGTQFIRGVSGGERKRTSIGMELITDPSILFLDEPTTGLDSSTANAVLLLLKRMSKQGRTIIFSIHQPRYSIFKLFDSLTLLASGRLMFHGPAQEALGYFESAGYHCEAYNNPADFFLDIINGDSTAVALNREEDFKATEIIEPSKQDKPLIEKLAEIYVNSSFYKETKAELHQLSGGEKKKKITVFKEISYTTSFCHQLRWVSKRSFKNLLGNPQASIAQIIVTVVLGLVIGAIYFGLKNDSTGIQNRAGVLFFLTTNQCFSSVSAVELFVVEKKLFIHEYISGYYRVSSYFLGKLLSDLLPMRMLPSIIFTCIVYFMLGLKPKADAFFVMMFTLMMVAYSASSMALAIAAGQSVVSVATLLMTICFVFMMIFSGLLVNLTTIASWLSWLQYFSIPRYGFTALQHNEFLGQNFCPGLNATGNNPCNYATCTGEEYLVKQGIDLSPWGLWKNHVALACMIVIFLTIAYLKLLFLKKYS
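Read-out basis: Efflux inhibition in percent versus controls | Test system: ABCG2 IgMXP3 and barcoded ABCB1 CCRF-Adr cell mix | Quantity: 3 million cells/mL in well | Schedule: 10 min at 25 °C | Control set: Nicardipine as high control, DMSO as low control | Reagent: JC-1 as fluorescent efflux pump substrate | Signal: Flow cytometry of retained JC-1 fluorescence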
WT yeast gro inh = growth inhibition of WT strain, primary screen, mitochondrial fusion inhibitor project, WT and mutant strains, chemical genetic | inhibition, % at 10 µM | 2.1% of 190,000 active | mitochondrial fusion phenotypic screen; in the data active means inhibition above about 58%; tested in S. cerevisiae
* = called active by the depositor; x = no result shown.

SMILES | RAM inhibit | L major viab | ABCB1 inh | ABCG2 block | WT yeast gro inh
Cc1cc(C)n(CC(C)NCc2cn[nH]c2-c2ccc(C)c(C)c2)n1 (stereo not given) | -1 | 19 | 0 | -1 | -16
O=C(O)CCC(=O)NNC(=O)c1cccs1 | 0 | -3 | 0 | 1 | -1
COc1ccc(CC2(CO)CCN(Cc3cccc(OC)c3OC)CC2)cc1 | -1 | 5 | 0 | 1 | -11
CN(Cc1ccccc1)C(=S)Nc1ccc2nc3n(c(=O)c2c1)CCCCC3 | 7 | 0 | 0 | 2 | -9
C/C=C/c1ccc(OCCCCNCc2ccco2)c(OC)c1 | 2 | 93* | 1 | 0 | 15
CCOc1cccc(C(=O)NC(=S)Nc2ccc(N3CCCC3)cc2)c1 | 11* | -2 | 0 | 2 | 31
Cc1ccc(S(=O)(=O)/N=C2/C=C(Sc3ncn[nH]3)C(=O)c3ccccc32)c(C)c1 | 4 | 99* | 0 | -2 | 74
CCN(c1ccccc1)S(=O)(=O)c1ccc(C(C(=O)OC)C(=O)OC)c([N+](=O)[O-])c1 | 5 | 99* | 1 | 6 | -14
Cc1ccc(C)c(S(=O)(=O)N2CCN(C(C(=O)Nc3ccc(F)cc3)c3ccccc3)CC2)c1 (stereo not given) | 3 | 56* | -1 | 0 | 0
COc1ccc(-c2nc(NC(C)=O)sc2-c2ccc(OC)cc2)cc1 | 4 | 32 | 0 | -1 | 24
CCOC(CNC(=O)Cc1c(C)nc2c(-c3ccccc3)c(C)nn2c1C)OCC | 2 | -1 | 1 | 5 | 1
CCCCc1ncc(CN2CCC(CC3CCCCO3)(C(=O)OCC)CC2)[nH]1 (stereo not given) | 4 | 11 | 0 | 1 | 8
CCC(=O)N1CCN(c2ccccc2NC(=S)NC(=O)c2cccc([N+](=O)[O-])c2)CC1 | 2 | 61* | 1 | 8 | 23
CCCCOc1ccc(C(=O)Nc2ccc(N3CCN(C)CC3)cc2)cc1 | 0 | 63* | 1 | 8 | 24
Cc1ccc(C(c2nnnn2CC2CCCO2)N2CCN(c3cccc(C)c3C)CC2)cc1 (stereo not given) | -1 | 59* | 1 | 2 | 60*
Cc1c(NC(=O)CN2CCN(c3ccc(F)cc3)CC2)c(=O)n(-c2ccccc2)n1C | 3 | -8 | 0 | 3 | 3
COc1ccc(/C=C/CN2CCCC(CCC(=O)NCc3ccc(F)c(F)c3)C2)cc1 (stereo not given) | 3 | 81* | 1 | 1 | -1
CC(Sc1ccccc1)C(=O)N(CCC#N)Cc1cccnc1 (stereo not given) | 2 | 7 | 0 | 0 | -1
O=C(Nc1ccccc1Oc1ccccc1)c1cc([N+](=O)[O-])ccc1Cl | 5 | 17 | 1 | 34 | 76*
O=C(NNc1c2ccccc2nc2ccccc12)c1ccccc1O | 1 | 21 | 0 | 1 | 27
O=C(COC(=O)/C=C/c1ccc(Cl)cc1Cl)NCc1ccco1 | 3 | -4 | 0 | 6 | -3
CC(C)c1ccc(N2C(=O)CSC23C(=O)N2CCCc4cccc3c42)cc1 (stereo not given) | 4 | 9 | 1 | 2 | -4
CNC(=S)N1N=C(c2ccc(OC)cc2)CC1c1ccc(Cl)cc1Cl (stereo not given) | 4 | 100* | 1 | 4 | 40
Cc1ccc(S(=O)(=O)Nc2cc(C(F)(F)F)ccc2N2CCOCC2)c(C)c1 | 7 | 29 | 0 | 1 | 34
Fc1ccc(Nc2cccc3nccnc23)cc1 | -1 | 50* | 1 | 19 | 20
SMILES | RAM inhibit | L major viab | ABCB1 inh | ABCG2 block | WT yeast gro inh
CCOC(=O)c1ccc(NC(=O)N2CCN(Cc3ccccc3)CC2)cc1 | -2 | 4 | 0 | 5 | 9
COC(=O)C1SCC2C(=O)N(Cc3ccc(Cl)c(Cl)c3)CC(=O)N21 (stereo not given) | 1 | 7 | 2 | 5 | 4
c1ccc2c(c1)NC1(CCCCCC1)n1c-2nc2ccccc21 | 1 | 28 | 0 | 3 | 12
CCOC(=O)C1C(=O)NC(c2ccccc2)=NC1c1ccc(Br)cc1 (stereo not given) | 2 | 17 | 0 | 1 | -7
O=C(N/C(=C/c1cccc([N+](=O)[O-])c1)C(=O)N1CCCCC1)c1cccs1 | 6 | 90* | 2 | 12 | -6
C=CCn1c2ccccc2c2nnc(SC(CC)C(=O)Nc3sc4c(c3C#N)CCCC4)nc21 (stereo not given) | 3 | 17 | 2 | 1 | 15
COC(=O)CCN(C1CCCCC1)S(=O)(=O)c1ccc(S(=O)(=O)NC2CCCCC2)cc1 | 7 | 99* | 1 | 2 | 14
CCOC(=O)c1cnc(-n2nc(C)cc2C)nc1NC | -1 | 1 | 0 | 3 | -37
CN(C)/N=C/C=C1\CCC/C(=C\c2ccc(F)c(F)c2)C1=O | 5 | 97* | 0 | 11 | 10
COc1ccc(-c2oc3ncnc(NCCN4CCOCC4)c3c2-c2ccc(OC)cc2)cc1 | 0 | 49 | 4 | 17 | -5
Nc1c(N2CCCC2)cc(Cl)c2nonc12 | 2 | 86* | -1 | -9 | -15
COc1cccc(/C=C/C(=O)c2ccc(NC3=NCCCS3)cc2)c1 | 0 | 99* | 0 | 1 | 28
COc1ccc(NC(=O)CCCSc2ccccc2)cc1 | 0 | -1 | 0 | 4 | -4
CC(=O)Nc1ccc(C(=O)OCc2ccccc2Br)cc1 | 8.8* | 8 | 0 | 3 | 76*
CC(=O)CC(=O)Nc1ncccn1 | 1 | -3 | 0 | 2 | 5
CCOc1ccccc1NC(=S)N(CCCN1CCOCC1)Cc1cn(C)c2ccccc12 | 2 | 65* | 1 | 0 | 8
CN(Cc1ccccc1)c1ccc(N2C(=O)CCCC2=O)cc1[N+](=O)[O-] | 3 | 81* | 1 | 11 | 1
CC(C)(C)c1ccc(OCc2ccc(C(=O)N/N=C/c3ccc(O)c(O)c3)cc2)cc1 | 2 | 100* | 1 | 13 | -5
COc1ccc(CCC(=O)OCC(=O)c2cccc(OC)c2)cc1 | 1 | -10 | 0 | 2 | -7
N#C/C(=C/c1ccc(CNS(=O)(=O)c2ccccc2)o1)C(N)=O | -1 | 51* | x | 1 | -1
CC1CCCCN1C(=O)CCS(=O)(=O)c1cccc2nonc12 (stereo not given) | 1 | 0 | 1 | -1 | -5
CC(=C/c1ccccc1)/C=C1/SC(N2CCOCC2)=NC1=O | 1 | -3 | 1 | 19 | 6
COCCN1C(=O)C(O)=C(C(=O)c2ccco2)C1c1cccc(Oc2ccccc2)c1 (stereo not given) | 6 | -11 | 1 | 28 | 7
